The text below walks through data of ChEMBL document CHEMBL4257443, “The discovery of a potent Nav1.3 inhibitor with good oral pharmacokinetics” (Medchemcomm, 2017).

In brackets after ≈: the same amount, converted by molar mass. Activity calls are given as the source filed them. The rule behind the calls is not given here.

The target in data set [1] is Sodium channel protein type 9 subunit alpha (Homo sapiens, UniProt Q15858). The data set is described as follows: Inhibition of human NaV1.7.
The target of data set [2] is Sodium channel protein type 10 subunit alpha (Homo sapiens, UniProt Q9Y5Y9). The data set is described as follows: Inhibition of human NaV1.8.
Data set [3] has as its system MDR1. Put plainly: Efflux ratio of permeability across basolateral to apical over apical to basolateral side in RRCK cells expressing MDR1. In kind it is ADME, cell-based, Canis lupus familiaris, MDCKII-LE. The note with it: dog, MDCK-MDR1.
A short description of data set [4]: Elimination half life in rat. Format: ADME, organism-based. The note with it: in vivo, read-out: beta t1/2 (converted).
A short description of data set [5]: Volume of distribution in rat. Format: ADME, organism-based. The note with it: in vivo.
Data set [6] can be described thus: Clearance in dog liver microsomes. Format: ADME, Canis lupus familiaris, microsome. Conditions: read-out: CLH. In general terms: Liver microsomes are vesicles of endoplasmic reticulum, rich in cytochrome P450 enzymes.
The nature of data set [7]: Lipophilicity, log D of the compound. Conditions: octanol/water. Format: physicochemical.
In data set [8] the target is Voltage-gated inwardly rectifying potassium channel KCNH2 (Homo sapiens, UniProt Q12809). Put plainly: Inhibition of human ERG.
Chain of Voltage-gated inwardly rectifying potassium channel KCNH2 (Q12809 whole entry): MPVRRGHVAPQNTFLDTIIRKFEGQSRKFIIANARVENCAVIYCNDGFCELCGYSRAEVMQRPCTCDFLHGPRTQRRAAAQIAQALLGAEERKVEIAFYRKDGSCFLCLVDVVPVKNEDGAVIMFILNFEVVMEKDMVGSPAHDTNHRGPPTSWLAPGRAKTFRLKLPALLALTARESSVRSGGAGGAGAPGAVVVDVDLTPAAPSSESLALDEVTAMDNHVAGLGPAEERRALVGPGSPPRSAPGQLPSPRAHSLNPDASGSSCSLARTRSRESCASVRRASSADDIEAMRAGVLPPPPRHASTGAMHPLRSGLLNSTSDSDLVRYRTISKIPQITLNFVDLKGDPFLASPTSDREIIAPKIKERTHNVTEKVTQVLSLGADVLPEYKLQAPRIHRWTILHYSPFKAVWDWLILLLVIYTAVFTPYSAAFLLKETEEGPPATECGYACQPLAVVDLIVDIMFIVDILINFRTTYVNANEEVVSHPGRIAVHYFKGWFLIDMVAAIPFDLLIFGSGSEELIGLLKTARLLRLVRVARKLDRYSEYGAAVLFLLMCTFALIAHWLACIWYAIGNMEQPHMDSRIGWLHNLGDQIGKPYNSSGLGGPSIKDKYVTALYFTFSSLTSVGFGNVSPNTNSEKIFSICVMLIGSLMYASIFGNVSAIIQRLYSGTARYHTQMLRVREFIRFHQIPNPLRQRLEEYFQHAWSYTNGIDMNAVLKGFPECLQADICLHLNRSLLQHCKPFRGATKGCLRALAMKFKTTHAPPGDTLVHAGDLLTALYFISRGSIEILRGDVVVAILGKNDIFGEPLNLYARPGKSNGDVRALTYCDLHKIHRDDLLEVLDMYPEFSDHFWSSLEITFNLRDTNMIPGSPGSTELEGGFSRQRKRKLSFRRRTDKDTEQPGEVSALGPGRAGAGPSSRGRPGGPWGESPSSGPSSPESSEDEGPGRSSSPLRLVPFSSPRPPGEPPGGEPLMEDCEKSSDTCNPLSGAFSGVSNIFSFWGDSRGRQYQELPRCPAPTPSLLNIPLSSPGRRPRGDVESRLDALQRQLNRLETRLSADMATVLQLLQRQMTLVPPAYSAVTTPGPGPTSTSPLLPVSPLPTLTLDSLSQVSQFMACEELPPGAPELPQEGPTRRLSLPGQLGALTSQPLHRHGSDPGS
The target of data set [9] is Sodium channel protein type 1 subunit alpha (Homo sapiens, UniProt P35498). Put plainly: Inhibition of human NaV1.1.
Data set [10] can be described thus: Clearance in cynomolgus monkey liver microsomes. In kind it is ADME, Macaca fascicularis, microsome. Conditions: read-out: CLH.
Data set [11] in a line: Aqueous solubility of compound. Format: physicochemical. Conditions: buffer.
The nature of data set [12]: Oral bioavailability in rat. Format: ADME, organism-based. The note with it: in vivo.
A short description of data set [13]: Dissociation constant, pKa of compound. Format: physicochemical.
Data set [14] in a line: Clearance in rat. Format: ADME, organism-based. Conditions: in vivo.
A short description of data set [15]: Fraction unbound in rat plasma. Format: ADME, cell-free.
The target of data set [16] is Sodium channel protein type 2 subunit alpha (Homo sapiens, UniProt Q99250). The data set is described as follows: Inhibition of human NaV1.2.
Chain of Sodium channel protein type 2 subunit alpha (Q99250 whole entry): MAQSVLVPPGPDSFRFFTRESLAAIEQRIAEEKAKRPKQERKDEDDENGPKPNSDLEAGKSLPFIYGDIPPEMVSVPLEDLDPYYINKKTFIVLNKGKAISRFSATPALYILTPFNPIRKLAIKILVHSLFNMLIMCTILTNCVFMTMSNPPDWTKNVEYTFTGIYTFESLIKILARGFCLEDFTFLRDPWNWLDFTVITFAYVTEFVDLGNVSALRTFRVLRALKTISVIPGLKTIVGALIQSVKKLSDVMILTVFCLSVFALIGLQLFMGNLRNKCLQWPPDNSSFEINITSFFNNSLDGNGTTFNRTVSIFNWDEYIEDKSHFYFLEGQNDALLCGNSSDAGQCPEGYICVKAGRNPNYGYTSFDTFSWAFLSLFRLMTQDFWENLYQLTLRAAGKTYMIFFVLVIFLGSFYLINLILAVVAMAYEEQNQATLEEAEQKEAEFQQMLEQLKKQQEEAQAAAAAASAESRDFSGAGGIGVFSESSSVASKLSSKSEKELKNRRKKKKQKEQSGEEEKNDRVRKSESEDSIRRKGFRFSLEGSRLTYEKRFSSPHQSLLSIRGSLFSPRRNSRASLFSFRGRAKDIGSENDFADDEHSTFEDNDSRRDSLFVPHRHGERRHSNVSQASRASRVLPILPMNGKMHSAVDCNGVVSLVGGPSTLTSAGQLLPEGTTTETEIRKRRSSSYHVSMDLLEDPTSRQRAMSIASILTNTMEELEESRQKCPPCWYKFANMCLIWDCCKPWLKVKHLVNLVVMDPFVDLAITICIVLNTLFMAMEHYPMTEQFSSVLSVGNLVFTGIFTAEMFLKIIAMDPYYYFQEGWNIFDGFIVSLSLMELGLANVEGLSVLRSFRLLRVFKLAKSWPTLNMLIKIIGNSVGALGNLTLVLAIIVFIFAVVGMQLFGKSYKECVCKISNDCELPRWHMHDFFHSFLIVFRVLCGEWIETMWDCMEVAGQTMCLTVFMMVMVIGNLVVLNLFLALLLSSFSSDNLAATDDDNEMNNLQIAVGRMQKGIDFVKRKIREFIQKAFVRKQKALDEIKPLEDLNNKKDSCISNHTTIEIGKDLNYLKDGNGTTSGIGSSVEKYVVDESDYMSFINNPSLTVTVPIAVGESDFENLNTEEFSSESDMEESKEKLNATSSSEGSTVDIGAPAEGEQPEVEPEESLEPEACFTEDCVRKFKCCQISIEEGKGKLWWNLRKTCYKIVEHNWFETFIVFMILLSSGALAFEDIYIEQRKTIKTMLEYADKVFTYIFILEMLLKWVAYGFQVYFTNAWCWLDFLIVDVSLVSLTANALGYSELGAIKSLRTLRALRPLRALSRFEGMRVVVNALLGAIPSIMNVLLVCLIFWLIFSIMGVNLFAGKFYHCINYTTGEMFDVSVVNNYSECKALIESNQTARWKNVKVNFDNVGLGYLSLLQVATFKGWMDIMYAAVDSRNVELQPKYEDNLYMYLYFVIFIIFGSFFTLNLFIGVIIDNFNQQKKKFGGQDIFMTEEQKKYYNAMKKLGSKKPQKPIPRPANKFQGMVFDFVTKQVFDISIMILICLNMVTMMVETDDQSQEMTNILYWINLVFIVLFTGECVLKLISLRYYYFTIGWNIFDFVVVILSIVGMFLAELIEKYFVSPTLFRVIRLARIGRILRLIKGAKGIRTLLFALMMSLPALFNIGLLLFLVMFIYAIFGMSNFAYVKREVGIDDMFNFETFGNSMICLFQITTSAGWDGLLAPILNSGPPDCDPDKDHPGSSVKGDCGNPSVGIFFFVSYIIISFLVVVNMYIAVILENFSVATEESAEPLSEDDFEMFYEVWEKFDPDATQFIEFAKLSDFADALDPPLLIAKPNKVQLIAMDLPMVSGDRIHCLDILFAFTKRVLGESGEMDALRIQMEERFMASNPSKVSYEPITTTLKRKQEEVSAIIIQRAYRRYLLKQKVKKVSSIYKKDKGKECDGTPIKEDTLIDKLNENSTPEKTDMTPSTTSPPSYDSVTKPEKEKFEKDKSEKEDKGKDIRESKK
Data set [17] deals with CYP3A4 (Homo sapiens, UniProt P08684). Put plainly: Inhibition of CYP3A4 (unknown origin) at 3 uM by high throughput assay relative to control. In kind it is ADME.
Data set [18] is described as follows: Clearance in human liver microsomes. In kind it is ADME, microsome. The note with it: read-out: CLH.
Data set [19] is described as follows: Clearance in rat liver microsomes. In kind it is ADME, microsome. Conditions: read-out: CLH.
Data set [20] concerns the target T1, Sodium channel protein type 3 subunit alpha (Homo sapiens, UniProt Q9NY46). The data set is described as follows: Inhibition of human NaV1.3 expressed in HEK cells by electrophysiological method. Format: cell-based.
For data set [21], the target named is CYP2C9 (Homo sapiens, UniProt P11712). Put plainly: Inhibition of CYP2C9 (unknown origin) at 3 uM by high throughput assay relative to control. In kind it is ADME.
The target of data set [22] is T1, Sodium channel protein type 3 subunit alpha. The data set is described as follows: Inhibition of NaV1.3 (unknown origin) expressed in HEK293 cells by CC2-DMPE/DiSBAC2(3) dye-based FRET assay. In kind it is cell-based.
For data set [23], the system named is Cynomolgus monkey. The data set is described as follows: Toxicity in cynomolgus monkey assessed as change in heart rate at 30 mg/kg. Format: organism-based, Macaca fascicularis. Conditions: in vivo.
In data set [24] the test system is Cynomolgus monkey. The data set is described as follows: Toxicity in cynomolgus monkey assessed as change in systolic blood pressure at 30 mg/kg. In kind it is organism-based, Macaca fascicularis. Conditions: in vivo.
Data set [25] deals with Cynomolgus monkey. The data set is described as follows: Toxicity in cynomolgus monkey assessed as change in left ventricular pressure parameters at 30 mg/kg. Conditions: in vivo. In kind it is organism-based, Macaca fascicularis.
Data set [26] deals with Cynomolgus monkey. The data set is described as follows: Toxicity in cynomolgus monkey assessed as change in diastolic blood pressure at 30 mg/kg. In kind it is organism-based, Macaca fascicularis. Conditions: in vivo.
The subject of data set [27] is Rattus norvegicus. The data set is described as follows: Antipain activity in tibial nerve transection surgery model of rat assessed as reduction of mechanical punctate stimuli evoked activity at 3 to 10 mg/kg administered as iv bolus dose measured every 15 mins for 30 mins. Format: functional, organism-based. The essentials: (§1)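 Rats had tibial nerve transection 2–3 weeks before recording. Under isoflurane anaesthesia (5% in O2) in a stereotaxic frame, body temperature was held at 37 °C and L4-5 spinal segments were exposed by laminectomy. After stable baseline responses, compound was given as an IV bolus, with effects assessed every 15 min for up to 30 min per dose. Treatment was randomised and blinded, and dry blood spots were taken for plasma exposure.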

For data set [28], the system named is Rattus norvegicus. The data set is described as follows: Prodrug conversion in po dosed rat assessed as formation of N-(3-chloro-4-(trifluoromethoxy)benzyl)-3-fluoro-4-(N-thiazol-2-ylsulfamoyl)benzamide. In kind it is ADME, organism-based. The note with it: in vivo.
Data set [29] deals with Rattus norvegicus. Put plainly: Antipain activity in tibial nerve transection surgery model of rat assessed as reduction of innocuous brush evoked activity at 3 to 10 mg/kg administered as iv bolus dose measured every 15 mins for 30 mins. In kind it is functional, organism-based. The procedure, abridged: as §1
The test system of data set [30] is Rattus norvegicus. Put plainly: Antipain activity in tibial nerve transection surgery model of rat assessed as reduction of noxious pinch evoked activity at 3 to 10 mg/kg administered as iv bolus dose measured every 15 mins for 30 mins. In kind it is functional, organism-based. The essentials:
as §1

In data set [31] the test system is Cynomolgus monkey. Put plainly: Toxicity in cynomolgus monkey assessed as effect on ECG parameters at 30 mg/kg. Format: organism-based, Macaca fascicularis. Conditions: in vivo.
The test system of data set [32] is Rattus norvegicus. The data set is described as follows: Antipain activity in tibial nerve transection surgery model of rat assessed as reduction of heat evoked activity at 3 to 10 mg/kg administered as iv bolus dose measured every 15 mins for 30 mins. In kind it is functional, organism-based. The procedure, abridged:
as §1

T1 sequence (Q9NY46 whole entry): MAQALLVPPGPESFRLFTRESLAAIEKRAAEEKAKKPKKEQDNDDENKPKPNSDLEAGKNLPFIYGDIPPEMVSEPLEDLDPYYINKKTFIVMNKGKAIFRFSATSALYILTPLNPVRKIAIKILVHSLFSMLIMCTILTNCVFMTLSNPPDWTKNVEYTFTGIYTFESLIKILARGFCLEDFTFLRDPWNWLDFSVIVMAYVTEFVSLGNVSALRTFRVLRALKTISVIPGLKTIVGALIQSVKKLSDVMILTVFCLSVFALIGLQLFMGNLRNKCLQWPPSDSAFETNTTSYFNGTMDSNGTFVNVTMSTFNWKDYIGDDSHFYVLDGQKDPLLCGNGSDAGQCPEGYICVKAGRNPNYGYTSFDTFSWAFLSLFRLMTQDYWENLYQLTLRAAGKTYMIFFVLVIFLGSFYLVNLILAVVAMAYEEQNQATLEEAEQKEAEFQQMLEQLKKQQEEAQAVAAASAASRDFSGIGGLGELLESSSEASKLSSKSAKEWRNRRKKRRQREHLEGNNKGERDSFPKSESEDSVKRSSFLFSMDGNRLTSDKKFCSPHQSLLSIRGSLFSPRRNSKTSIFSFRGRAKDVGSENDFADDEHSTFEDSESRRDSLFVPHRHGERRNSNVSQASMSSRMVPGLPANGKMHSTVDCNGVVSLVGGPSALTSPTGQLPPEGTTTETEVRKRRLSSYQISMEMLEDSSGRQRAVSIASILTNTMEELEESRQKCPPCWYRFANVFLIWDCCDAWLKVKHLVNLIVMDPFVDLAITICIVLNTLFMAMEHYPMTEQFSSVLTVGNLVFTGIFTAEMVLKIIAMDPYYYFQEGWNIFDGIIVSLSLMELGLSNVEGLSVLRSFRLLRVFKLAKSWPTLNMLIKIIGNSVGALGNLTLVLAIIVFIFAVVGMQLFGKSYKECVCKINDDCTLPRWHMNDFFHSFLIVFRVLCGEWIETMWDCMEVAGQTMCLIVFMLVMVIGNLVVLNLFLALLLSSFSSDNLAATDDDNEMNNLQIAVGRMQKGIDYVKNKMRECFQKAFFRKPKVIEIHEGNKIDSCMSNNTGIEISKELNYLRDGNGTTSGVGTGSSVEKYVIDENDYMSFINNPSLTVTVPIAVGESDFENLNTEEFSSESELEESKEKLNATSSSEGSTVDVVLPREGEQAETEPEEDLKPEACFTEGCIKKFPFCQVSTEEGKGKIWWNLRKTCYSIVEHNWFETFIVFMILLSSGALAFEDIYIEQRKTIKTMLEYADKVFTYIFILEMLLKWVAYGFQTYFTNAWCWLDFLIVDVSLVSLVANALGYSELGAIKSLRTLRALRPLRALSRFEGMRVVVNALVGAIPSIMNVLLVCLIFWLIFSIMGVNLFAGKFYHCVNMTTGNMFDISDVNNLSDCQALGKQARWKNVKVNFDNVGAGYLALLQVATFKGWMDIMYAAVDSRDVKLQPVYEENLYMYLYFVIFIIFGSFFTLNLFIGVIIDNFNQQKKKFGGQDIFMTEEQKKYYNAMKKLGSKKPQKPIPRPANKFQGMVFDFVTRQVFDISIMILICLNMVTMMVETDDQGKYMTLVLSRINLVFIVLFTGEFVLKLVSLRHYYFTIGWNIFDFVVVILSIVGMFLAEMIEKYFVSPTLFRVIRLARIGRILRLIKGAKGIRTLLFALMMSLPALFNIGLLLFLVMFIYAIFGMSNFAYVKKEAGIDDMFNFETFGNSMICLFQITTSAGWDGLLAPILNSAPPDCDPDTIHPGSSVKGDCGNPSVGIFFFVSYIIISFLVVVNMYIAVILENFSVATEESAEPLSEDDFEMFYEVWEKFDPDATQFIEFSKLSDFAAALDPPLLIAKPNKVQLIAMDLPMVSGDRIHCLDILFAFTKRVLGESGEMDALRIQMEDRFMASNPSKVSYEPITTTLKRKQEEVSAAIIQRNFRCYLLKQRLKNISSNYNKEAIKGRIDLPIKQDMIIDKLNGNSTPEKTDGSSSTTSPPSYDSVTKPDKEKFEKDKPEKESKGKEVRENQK

A word on the IC50: it is the point on the concentration scale where inhibition reaches its midpoint. What is called efflux ratio is a quotient of directional permeabilities that is used to spot active efflux. A word on the Vd: it is a proportionality between amount in the body and measured concentration, not a real space. As a reminder, the logD is the decadic logarithm of the distribution of all forms, ionised or not, between an organic phase and buffer at a given pH. What is called solubility is how much of the substance goes into solution per volume. As usually defined, the bioavailability is the share of a dose that reaches the circulation, judged against a reference dose that is usually intravenous. For orientation: pKa means the pH at which an ionisable group is half protonated. What is called clearance is the volume of plasma or blood freed of the substance per unit of time. Broadly, the fraction unbound is the share of the substance not bound to proteins or other matrix. What is called inhibition is the drop in the measured response relative to a control, in per cent. Turning to `O=S(=O)(Nc1ncns1)c1ccc(OCc2ccc(OC(F)(F)F)c(Cl)c2)cc1`, the IC50 in data set [1] was 5.1 µM; in data set [2], 15.1 µM; in [8], greater than 10 µM; in data set [9], 0.455 µM; in data set [16], 2.76 µM; in data set [20], 0.022 µM. In [3], the efflux ratio turned out to be 1. In addition, in data set [4], the half-life was 7 h. Moreover, the Vd in data set [5] was 1 L/kg. Further, the microsomal CLint in [6] was less than 18 µL/min/mg; in [10] it was less than 32 µL/min/mg; in data set [18], 15 µL/min/mg; in data set [19] it was less than 14 µL/min/mg. Further, the logD in data set [7] was found to be 2.65. Further, in data set [11], the concentration in solution (solubility) was 99 µM (≈ 46.1 µg/mL). This compound displayed a bioavailability in data set [12] of 73%. Further, in [13], the pKa came to 4.1. The compound also had a clearance in [14] of 2 mL/min/kg. This compound returned a fraction unbound in [15] of 0.00024. Besides, the inhibition at 3 µM in [17] worked out at 75%; in [21] it was 85%.

The compound `O=C1[C@@H](N2CC[C@H](c3cc(Cl)cc(Cl)c3)C2)CCN1c1ccc(S(=O)(=O)Nc2nccs2)cc1` returned an IC50 in data set [22] of less than 2 µM.

As to `O=C(NCc1ccc(OC(F)(F)F)c(Cl)c1)c1ccc(S(=O)(=O)/N=c2\sccn2COP(=O)(O)O)c(F)c1`, the Activity result in [23], in data set [24], in [25], in data set [26] and in data set [31] was “Non-Toxic” throughout. Also, the result in [27], in data set [29] and in [32] was inactive. In addition, the Drug metabolism result in [28] is listed as “Metabolite_Detected”. The outcome in data set [30] was Active.
